Measured values as given in ChEMBL document CHEMBL3526127, “Absorption, elimination, and metabolism of CS-1036, a novel α-amylase inhibitor in rats and monkeys, and the relationship between gastrointestinal distribution and suppression of glucose absorption” (Drug Metab Dispos, 2013).

Tests used:
[1] = Drug metabolism in human kidney S9 fractions at 0.42 uCi/ml assessed as metabolite formation in presence of NADPH after 1 hr at 37 degC by LC-MS/MS method; assay type: ADME, tissue-based; conditions: s9, 1 h
[2] = Drug excretion in bile duct cannulated F344 rat bile at 1 mg/kg, po administered as single dose after 0 to 48 hrs by scintillation counting method; assay type: ADME, organism-based; parameters: dose 1 mg/kg, route oral; conditions: in vivo
Summary of the method: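 Common bile duct was cannulated under diethyl ether in fasted F344 rats. After recovery, [14C]-labelled drug (1 mg/kg, 41.9 µCi/kg) was given iv via tail vein or by oral gavage (n = 4). Rats were held in Bollman cages and bile was collected at 4°C over 0–48 h intervals. Bile was counted by liquid scintillation; % of dose.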

[3] = Drug metabolism in human liver S9 fractions at 0.42 uCi/ml assessed as metabolite formation in presence of NADPH after 1 hr at 37 degC by LC-MS/MS method; assay type: ADME, subcellular, Liver S9 fraction; conditions: s9, 1 h
[4] = Drug metabolism in rat liver S9 fractions at 0.42 uCi/ml assessed as metabolite formation in presence of NADPH after 1 hr at 37 degC by LC-MS/MS method; assay type: ADME, subcellular, Liver S9 fraction; conditions: s9, 1 h
[5] = Drug metabolism in anaerobic culture broth of F344 rat cecal content assessed as 1,4-dideoxy-1,4-imino-D-arabinitol formation at 63.5 uCi/ml after 24 hrs at 35 degC by LC-MS/MS method; assay type: ADME
[6] = Drug excretion in F344 rat expired air at 1 mg/kg, iv administered as single dose after 0 to 48 hrs by scintillation counting method; assay type: ADME, organism-based; parameters: dose 1 mg/kg, route intravenous; conditions: in vivo
Summary of the method: (§1)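 Fasted F344 rats (152–156 g iv via tail vein; 154–159 g oral; n = 4) received [14C]-labelled drug at 1 mg/kg (41.9 µCi/kg). Animals were kept in metabolic cages; urine and feces were collected to 168 h, and expired CO2 was trapped in 2-aminoethanol/2-methoxyethanol (1:1) to 48 h. Samples were counted by liquid scintillation (feces homogenized). Results are % of dose, mean ± S.D.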

[7] = Drug metabolism in monkey kidney S9 fractions at 0.42 uCi/ml assessed as metabolite formation in presence of NADPH after 1 hr at 37 degC by LC-MS/MS method; assay type: ADME, tissue-based, Macaca mulatta; conditions: rhesus monkey, s9, 1 h
[8] = Drug metabolism in monkey intestinal S9 fractions at 0.42 uCi/ml assessed as metabolite formation in presence of NADPH after 1 hr at 37 degC by LC-MS/MS method; conditions: cynomolgus monkey, s9, 1 h
[9] = Drug metabolism in F344 rat urine assessed as 1,4-dideoxy-1,4-imino-D-arabinitol formation by LC-MS/MS method; assay type: ADME, tissue-based
[10] = Drug distribution in F344 rat cecum at 1 mg/kg, po administered as single dose after 2 hrs by scintillation counting method; assay type: ADME, organism-based, Caecum; parameters: dose 1 mg/kg, route oral; conditions: in vivo
Summary of the method: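 [14C]-labelled drug (1 mg/kg, 42.4 µCi/kg) was given orally to fasted F344 rats (148–168 g, n = 3). Contents of stomach, duodenum+jejunum, ileum and cecum were washed out with water at 0.5–8 h, homogenized, solubilized and counted by liquid scintillation. Results are % of dose, mean ± S.D.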

[11] = Drug excretion in cynomolgus monkey urine at 3 mg/kg, po administered as single dose after 0 to 336 hrs by scintillation counting method; assay type: ADME, organism-based, Macaca fascicularis; parameters: dose 3 mg/kg, route oral; conditions: in vivo
Rattus norvegicus = experiment: Total drug excretion in F344 rat at 1 mg/kg, iv administered as single dose after 0 to 48 hrs by scintillation counting method; assay type: ADME, organism-based; parameters: dose 1 mg/kg, route intravenous; conditions: in vivo
Summary of the method: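 Fasted F344 rats (n = 4) received [14C]-labelled drug at 1 mg/kg (41.9 µCi/kg), iv via tail vein or oral. They were housed in metabolic cages. Urine and feces were collected to 168 h, and expired CO2 was trapped in 2-aminoethanol/2-methoxyethanol to 48 h. Radioactivity was counted by liquid scintillation, feces after homogenization. Results are % of dose.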

Plasma = experiment: Drug metabolism in po dosed F344 rat plasma by LC-MS/MS method; assay type: ADME, organism-based; conditions: in vivo
[12] = Drug excretion in F344 rat feces at 1 mg/kg, iv administered as single dose after 0 to 48 hrs by scintillation counting method; assay type: ADME, organism-based; parameters: dose 1 mg/kg, route intravenous; conditions: in vivo; summary of the method: as §1
Cynomolgus monkey = experiment: Drug excretion in cynomolgus monkey assessed as drug level found during cage washing at 3 mg/kg, iv administered as single dose after 0 to 48 hrs by scintillation counting method; assay type: ADME, organism-based, Macaca fascicularis; parameters: dose 3 mg/kg, route intravenous; conditions: in vivo
Summary of the method: (§2)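 Fasted cynomolgus monkeys (n = 4) received [14C]-labelled drug at 3 mg/kg, iv via saphenous vein (191 µCi/kg) or orally by stomach catheter (156.5 µCi/kg). Urine, feces and water cage-wash were collected to 336 h. Samples were counted by liquid scintillation; feces were homogenized in 4-fold water. Results are % of dose, mean ± S.D.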

[13] = Drug excretion in cynomolgus monkey feces at 3 mg/kg, iv administered as single dose after 0 to 48 hrs by scintillation counting method; assay type: ADME, organism-based, Macaca fascicularis; parameters: dose 3 mg/kg, route intravenous; conditions: in vivo; summary of the method: as §2
[14] = Half life in F344 rat at 1 mg/kg, po administered as single dose by LC-MS/MS method; assay type: ADME, organism-based; parameters: dose 1 mg/kg, route oral; conditions: in vivo
[15] = Cmax in F344 rat at 10 mg/kg, po administered as single dose by LC-MS/MS method; assay type: ADME, organism-based; parameters: dose 10 mg/kg, route oral; conditions: in vivo
[16] = Half life in cynomolgus monkey at 10 mg/kg, iv administered as single dose by LC-MS/MS method; assay type: ADME, organism-based, Macaca fascicularis; parameters: dose 10 mg/kg, route intravenous; conditions: in vivo
Summary of the method: (§3)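 Male F344 rats (146–185 g) and male cynomolgus monkeys (3.48–4.29 kg), n = 4 each, fasted overnight, received single iv or oral doses of 0.3, 1.0, 3.0 or 10.0 mg/kg. Monkeys had 2-week washouts between doses. Plasma was sampled to 48 h and assayed by LC-MS/MS with deuterated internal standard. Noncompartmental analysis: tmax observed; t1/2 by regression on ≥3 terminal log points; Vss = dose·AUMC/(AUC0–inf)²; Foral = oral/iv AUC0–inf at the same dose.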

[17] = Cmax in F344 rat at 3 mg/kg, po administered as single dose by LC-MS/MS method; assay type: ADME, organism-based; parameters: dose 3 mg/kg, route oral; conditions: in vivo
[18] = Oral bioavailability in cynomolgus monkey at 3 mg/kg administered as single dose by LC-MS/MS method; assay type: ADME, organism-based, Macaca fascicularis; conditions: in vivo; summary of the method: as §3
[19] = Volume of distribution at steady state in cynomolgus monkey at 1 mg/kg, iv administered as single dose by LC-MS/MS method; assay type: ADME, organism-based, Macaca fascicularis; parameters: dose 1 mg/kg, route intravenous; conditions: in vivo, read-out: Vdss; summary of the method: as §3
[20] = Volume of distribution at steady state in cynomolgus monkey at 10 mg/kg, iv administered as single dose by LC-MS/MS method; assay type: ADME, organism-based, Macaca fascicularis; parameters: dose 10 mg/kg, route intravenous; conditions: in vivo, read-out: Vdss; summary of the method: as §3
[21] = Half life in cynomolgus monkey at 10 mg/kg, po administered as single dose by LC-MS/MS method; assay type: ADME, organism-based, Macaca fascicularis; parameters: dose 10 mg/kg, route oral; conditions: in vivo; summary of the method: as §3
[22] = AUC (0 to infinity) in F344 rat at 0.3 mg/kg, iv administered as single dose by LC-MS/MS method; assay type: ADME, organism-based; parameters: time infinity, dose 0.3 mg/kg, route intravenous; conditions: plasma
Summary of the method: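 Fasted male F344 rats (146–185 g) or male cynomolgus monkeys (3.48–4.29 kg), n = 4 per dose, given single iv or oral dose of 0.3, 1.0, 3.0 or 10.0 mg/kg; monkeys dosed with 2-week washouts. Blood sampled to 48 h; plasma stored frozen. LC-MS/MS with deuterated internal standard. Noncompartmental analysis: AUClast by trapezoidal rule; AUC0–inf = AUClast + Ctz/terminal rate constant; mean ± S.D.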

Question: Which Drug metabolism [1] does the source give for `C[C@H]1O[C@@H](O[C@H]2[C@H](O)[C@@H](O)[C@@H](O[14C@H]3[14C@H](O)[14CH2]N[14C@@H]3[14CH2]O)O[C@@H]2CO)[C@H](O)[C@@H](O)[C@@H]1O` here?
Answer: metabolite_not_detected

Question: And the Drug excretion [2]?
Answer: 0.59%

Question: And the Drug metabolism [3]?
Answer: metabolite_not_detected

Question: What about the Drug metabolism [4] of the same compound?
Answer: metabolite_not_detected

Question: And the Drug metabolism [5]?
Answer: metabolite_detected

Question: What about the Drug excretion [6] of the same compound?
Answer: 0.82%

Question: What about the Drug metabolism [7] of the same compound?
Answer: metabolite_not_detected

Question: And the Drug metabolism [8]?
Answer: metabolite_not_detected

Question: And the Drug metabolism [9]?
Answer: metabolite_detected

Question: And the Drug uptake [10]?
Answer: 49.9%

Question: What about the Drug excretion [11] of the same compound?
Answer: 5.67%

Question: What about the Drug excretion (Rattus norvegicus) of the same compound?
Answer: 86.96%

Question: What about the Drug metabolism (Plasma) of the same compound?
Answer: metabolite_not_detected

Question: And the Drug excretion [12]?
Answer: 15.66%

Question: And the Drug excretion (Cynomolgus monkey)?
Answer: 13.7%

Question: What about the Drug excretion [13] of the same compound?
Answer: 0.46%

Question: Which half-life [14] does the source give for `C[C@H]1O[C@@H](O[C@H]2[C@H](O)[C@@H](O)[C@@H](O[C@H]3[C@H](O)CN[C@@H]3CO)O[C@@H]2CO)[C@H](O)[C@@H](O)[C@@H]1O` here?
Answer: 109 min

Question: What about the Cmax [15] of the same compound?
Answer: 285 ng/mL

Question: And the half-life [16]?
Answer: 1800 min

Question: And the Cmax [17]?
Answer: 113 ng/mL

Question: And the bioavailability [18]?
Answer: 1.05%

Question: What about the Vd [19] of the same compound?
Answer: 0.271 L/kg

Question: What about the Vd [20] of the same compound?
Answer: 0.217 L/kg

Question: What about the half-life [21] of the same compound?
Answer: 756 min

Question: What about the AUC(0-inf) [22] of the same compound?
Answer: 1870 ng·h/mL
